Converted amounts (≈) assume the structure as drawn.
Key:
[1] = tested on: Trichosporon beigelii; assay: Antifungal activity against Trichosporon beigelii 1188 after 48 hrs by microdilution method; assay type: functional; conditions: Trichosporon beigelii, 1188, 48 h
How it was run: (§1)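 Yeasts held on Sabouraud dextrose agar. MIC by NCCLS M27-A broth microdilution in RPMI 1640 with L-glutamine, buffered with 0.165 M MOPS to pH 7.0. Compounds in DMSO (≤2% final), twofold dilutions 500–0.48. Final inoculum 5 × 10³ ± 0.2 cfu mL⁻¹. Incubated at 35 °C; absorbance at 540 nm read at 24 and 48 h. MIC is 80% growth inhibition versus control; run twice in duplicate.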

[2] = tested on: Trichophyton mentagrophytes; assay: Antifungal activity against Trichophyton mentagrophytes 445 after 120 hrs by microdilution method; assay type: functional; conditions: Trichophyton mentagrophytes, 445, 120 h
How it was run: (§2)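 Dermatophyte held on Sabouraud dextrose agar. M27-A microdilution in MOPS-buffered (0.165 M, pH 7.0) RPMI 1640 with L-glutamine. DMSO ≤2% final; twofold dilutions 500–0.48. Inoculum 5 × 10³ ± 0.2 cfu mL⁻¹ final. Incubated at 35 °C; MIC read visually at 72 and 120 h as 80% inhibition of control growth; determined twice in duplicate.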

[3] = tested on: Candida parapsilosis; assay: Antifungal activity against Candida parapsilosis ATCC 22019 after 48 hrs by microdilution method; assay type: functional; conditions: Lodderomyces parapsilosis, ATCC 22019, 48 h; how it was run: as §1
[4] = tested on: Trichophyton mentagrophytes; assay: Antifungal activity against Trichophyton mentagrophytes 445 after 72 hrs by microdilution method; assay type: functional; conditions: Trichophyton mentagrophytes, 445, 72 h; how it was run: as §2
[5] = tested on: Aspergillus fumigatus; assay: Antifungal activity against Aspergillus fumigatus 231 after 48 hrs by microdilution method; assay type: functional; conditions: Aspergillus fumigatus, 231, 48 h
How it was run: (§3)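 Filamentous strains held on Sabouraud dextrose agar. NCCLS M27-A broth microdilution in RPMI 1640 with L-glutamine and 0.165 M MOPS, pH 7.0. DMSO diluent ≤2% final; twofold dilutions 500–0.48. Inoculum 5 × 10³ ± 0.2 cfu mL⁻¹ final.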

[6] = tested on: CCRF-CEM; assay: Cytostatic activity against human CCRF-CEM cells after 72 hrs by XTT assay; assay type: functional, cell-based
How it was run: (§4)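 Leukemia cells (L1210 ATCC CCL 219, CCRF-CEM ATCC CCL 119, HL-60 ATCC CCL 240) grown in 24-well plates in RPMI 1640 with fetal calf serum. Growth assessed 72 h after drug addition. Viability measured by XTT spectrophotometric assay; potency given as IC50.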

[7] = tested on: Nakaseomyces glabratus; assay: Antifungal activity against Candida glabrata 20/I after 24 hrs by microdilution method; assay type: functional; how it was run: as §1
[8] = tested on: Pichia kudriavzevii; assay: Antifungal activity against Candida krusei ATCC 6258 after 48 hrs by microdilution method; assay type: functional; conditions: ATCC 6258, 48 h; how it was run: as §1
[9] = tested on: Candida albicans; assay: Antifungal activity against Candida albicans ATCC 90028 after 48 hrs by microdilution method; assay type: functional; conditions: ATCC 90028, 48 h; how it was run: as §1
[10] = tested on: Lichtheimia corymbifera; assay: Antifungal activity against Absidia corymbifera 272 after 48 hrs by microdilution method; assay type: functional; conditions: Lichtheimia corymbifera, 272, 48 h; how it was run: as §3
[11] = tested on: Clavispora lusitaniae; assay: Antifungal activity against Candida lusitaniae 2446/I after 48 hrs by microdilution method; assay type: functional; how it was run: as §1
[12] = tested on: L1210; assay: Cytostatic activity against mouse L1210 cells after 72 hrs by XTT assay; assay type: functional, cell-based; conditions: l1210; how it was run: as §4
[13] = tested on: Lichtheimia corymbifera; assay: Antifungal activity against Absidia corymbifera 272 after 24 hrs by microdilution method; assay type: functional; conditions: Lichtheimia corymbifera, 272, 24 h; how it was run: as §3
[14] = tested on: Pichia kudriavzevii; assay: Antifungal activity against Candida krusei E28 after 48 hrs by microdilution method; assay type: functional; conditions: E28, 48 h; how it was run: as §1
[15] = tested on: Candida tropicalis; assay: Antifungal activity against Candida tropicalis 156 after 48 hrs by microdilution method; assay type: functional; conditions: Candida tropicalis, 156, 48 h; how it was run: as §1
[16] = tested on: HeLa S3; assay: Cytostatic activity against human HeLaS3 cells after 48 hrs by XTT assay
[17] = tested on: Candida albicans; assay: Antifungal activity against Candida albicans ATCC 90028 after 24 hrs by microdilution method; assay type: functional; conditions: ATCC 90028, 24 h; how it was run: as §1
[18] = tested on: Clavispora lusitaniae; assay: Antifungal activity against Candida lusitaniae 2446/I after 24 hrs by microdilution method; assay type: functional; how it was run: as §1
[19] = tested on: Candida albicans; assay: Antifungal activity against Candida albicans ATCC 44859 after 48 hrs by microdilution method; assay type: functional; conditions: ATCC 44859, 48 h; how it was run: as §1
[20] = tested on: Trichosporon beigelii; assay: Antifungal activity against Trichosporon beigelii 1188 after 24 hrs by microdilution method; assay type: functional; conditions: Trichosporon beigelii, 1188, 24 h; how it was run: as §1
[21] = tested on: Candida tropicalis; assay: Antifungal activity against Candida tropicalis 156 after 24 hrs by microdilution method; assay type: functional; conditions: Candida tropicalis, 156, 24 h; how it was run: as §1
[22] = tested on: HL-60; assay: Cytostatic activity against human HL60 cells after 72 hrs by XTT assay; assay type: functional, cell-based; conditions: hl-60; how it was run: as §4
[23] = tested on: Nakaseomyces glabratus; assay: Antifungal activity against Candida glabrata 20/I after 48 hrs by microdilution method; assay type: functional; how it was run: as §1
[24] = tested on: Candida parapsilosis; assay: Antifungal activity against Candida parapsilosis ATCC 22019 after 24 hrs by microdilution method; assay type: functional; conditions: Lodderomyces parapsilosis, ATCC 22019, 24 h; how it was run: as §1
[25] = tested on: Pichia kudriavzevii; assay: Antifungal activity against Candida krusei ATCC 6258 after 24 hrs by microdilution method; assay type: functional; conditions: ATCC 6258, 24 h; how it was run: as §1
[26] = tested on: Pichia kudriavzevii; assay: Antifungal activity against Candida krusei E28 after 24 hrs by microdilution method; assay type: functional; conditions: E28, 24 h; how it was run: as §1
[27] = tested on: Aspergillus fumigatus; assay: Antifungal activity against Aspergillus fumigatus 231 after 24 hrs by microdilution method; assay type: functional; conditions: Aspergillus fumigatus, 231, 24 h; how it was run: as §3
[28] = tested on: Candida albicans; assay: Antifungal activity against Candida albicans ATCC 44859 after 24 hrs by microdilution method; assay type: functional; conditions: ATCC 44859, 24 h; how it was run: as §1

CCOCC1C=C(c2ccc(Br)cc2)C(=O)O1 (centres undefined)
MIC80 [1]: 250 µM (≈ 74.3 µg/mL) | MIC80 [2]: 15.6 µM (≈ 4.64 µg/mL) | MIC80 [3]: 250 µM (≈ 74.3 µg/mL) | MIC80 [4]: 15.6 µM (≈ 4.64 µg/mL) | MIC80 [5]: 125 µM (≈ 37.1 µg/mL) | IC50 ([6]; Homo sapiens, CCRF-CEM, 72 h, read-out: IC50): 9.82 µM | MIC80 [7]: 62.5 µM (≈ 18.6 µg/mL) | MIC80 [8]: 250 µM (≈ 74.3 µg/mL) | MIC80 [9]: 125 µM (≈ 37.1 µg/mL) | MIC80 [10]: 125 µM (≈ 37.1 µg/mL) | MIC80 [11]: 250 µM (≈ 74.3 µg/mL) | IC50 [12]: Not Active | MIC80 [13]: 125 µM (≈ 37.1 µg/mL) | MIC80 [14]: 250 µM (≈ 74.3 µg/mL) | MIC80 [15]: 250 µM (≈ 74.3 µg/mL) | IC50 ([16]; Homo sapiens, HeLa S3, 48 h, read-out: IC50): 1.94 µM | MIC80 [17]: 125 µM (≈ 37.1 µg/mL) | MIC80 [18]: 125 µM (≈ 37.1 µg/mL) | MIC80 [19]: 62.5 µM (≈ 18.6 µg/mL) | MIC80 [20]: 125 µM (≈ 37.1 µg/mL) | MIC80 [21]: 250 µM (≈ 74.3 µg/mL) | IC50 [22]: Not Active | MIC80 [23]: 62.5 µM (≈ 18.6 µg/mL) | MIC80 [24]: 125 µM (≈ 37.1 µg/mL) | MIC80 [25]: 250 µM (≈ 74.3 µg/mL) | MIC80 [26]: 250 µM (≈ 74.3 µg/mL) | MIC80 [27]: 62.5 µM (≈ 18.6 µg/mL) | MIC80 [28]: 31.2 µM (≈ 9.29 µg/mL)

O=C1O/C(=C\CCCO)C=C1c1ccc(Br)cc1
MIC80 [1]: > 500 µM | MIC80 [2]: 62.5 µM (≈ 19.3 µg/mL) | MIC80 [3]: > 500 µM | MIC80 [4]: 62.5 µM (≈ 19.3 µg/mL) | MIC80 [5]: > 500 µM | IC50 ([6]; ccrf-cem): Not Active | MIC80 [7]: > 500 µM | MIC80 [8]: > 500 µM | MIC80 [9]: > 500 µM | MIC80 [10]: 62.5 µM (≈ 19.3 µg/mL) | MIC80 [11]: > 500 µM | IC50 [12]: Not Active | MIC80 [13]: 62.5 µM (≈ 19.3 µg/mL) | MIC80 [14]: > 500 µM | MIC80 [15]: > 500 µM | IC50 ([16]; hela s3): Not Active | MIC80 [17]: > 500 µM | MIC80 [18]: > 500 µM | MIC80 [19]: 125 µM (≈ 38.6 µg/mL) | MIC80 [20]: > 500 µM | MIC80 [21]: > 500 µM | IC50 [22]: Not Active | MIC80 [23]: > 500 µM | MIC80 [24]: > 500 µM | MIC80 [25]: > 500 µM | MIC80 [26]: > 500 µM | MIC80 [27]: > 500 µM | MIC80 [28]: 62.5 µM (≈ 19.3 µg/mL)

O=C1O/C(=C\c2ccccc2)C=C1c1ccc(Br)cc1
MIC80 [1]: > 125 µM | MIC80 [2]: > 125 µM | MIC80 [3]: > 125 µM | MIC80 [4]: > 125 µM | MIC80 [5]: > 125 µM | IC50 ([6]; ccrf-cem): Not Active | MIC80 [7]: > 125 µM | MIC80 [8]: > 125 µM | MIC80 [9]: > 125 µM | MIC80 [10]: > 125 µM | MIC80 [11]: > 125 µM | IC50 [12]: Not Active | MIC80 [13]: > 125 µM | MIC80 [14]: > 125 µM | MIC80 [15]: > 125 µM | IC50 ([16]; hela s3): Not Active | MIC80 [17]: > 125 µM | MIC80 [18]: > 125 µM | MIC80 [19]: > 125 µM | MIC80 [20]: > 125 µM | MIC80 [21]: > 125 µM | IC50 [22]: Not Active | MIC80 [23]: > 125 µM | MIC80 [24]: > 125 µM | MIC80 [25]: > 125 µM | MIC80 [26]: > 125 µM | MIC80 [27]: > 125 µM | MIC80 [28]: > 125 µM

Source: ChEMBL document CHEMBL1157589, “Antifungal 3,5-disubstituted furanones: From 5-acyloxymethyl to 5-alkylidene derivatives” (Bioorg Med Chem, 2010)
